Experimental data taken from ChEMBL document CHEMBL1156486, “Discovery and characterization of a novel inhibitor of matrix metalloprotease-13 that reduces cartilage damage in vivo without joint fibroplasia side effects” (J Biol Chem, 2007).
Converted amounts (≈) assume the structure as drawn. The source made the active and inactive calls. No cut-off for these calls is given here.

Assays:
[1] = test system: O=C(OCc1ccccc1)c1cn2c(=O)n(Cc3ccccc3)c(=O)cc2s1; conditions: Homo sapiens
Matrilysin = target: T1, Matrilysin (Homo sapiens, UniProt P09237); assay: Inhibition of MMP7
T1 sequence (P09237 whole entry): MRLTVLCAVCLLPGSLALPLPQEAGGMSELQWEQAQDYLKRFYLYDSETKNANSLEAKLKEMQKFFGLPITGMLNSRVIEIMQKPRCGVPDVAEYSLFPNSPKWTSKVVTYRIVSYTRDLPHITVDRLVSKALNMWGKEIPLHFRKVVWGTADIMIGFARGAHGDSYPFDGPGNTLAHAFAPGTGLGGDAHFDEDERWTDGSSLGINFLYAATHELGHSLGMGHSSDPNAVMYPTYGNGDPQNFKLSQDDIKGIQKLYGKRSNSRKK
Method in brief: (§1)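 Buffer: 50 mM Hepes pH 7.0, 10 mM CaCl2, 1 mM DTNB, 0.005% Brij 35, 1% final DMSO. […] Initial rate read as A412 increase at 25 °C. At least triplicate inhibitor titrations. % of control activity fit to a sloped IC50 equation.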

[2] = target: Macrophage metalloelastase (Homo sapiens, UniProt P39900); assay: Inhibition of MMP12 catalytic domain
Method in brief: as §1

Neutrophil collagenase = Neutrophil collagenase (Homo sapiens, UniProt P22894); assay: Inhibition of MMP8 catalytic domain
[3] = target: 72 kDa type IV collagenase (Homo sapiens, UniProt P08253); assay: Inhibition of MMP2
Stromelysin-1 = Stromelysin-1 (Homo sapiens, UniProt P08254); assay: Inhibition of MMP3 catalytic domain
Method in brief: as §1

[4] = target: T2, Matrix metalloproteinase-17 (Homo sapiens, UniProt Q9ULZ9); assay: Inhibition of MMP17 catalytic domain
T2 sequence (Q9ULZ9 whole entry): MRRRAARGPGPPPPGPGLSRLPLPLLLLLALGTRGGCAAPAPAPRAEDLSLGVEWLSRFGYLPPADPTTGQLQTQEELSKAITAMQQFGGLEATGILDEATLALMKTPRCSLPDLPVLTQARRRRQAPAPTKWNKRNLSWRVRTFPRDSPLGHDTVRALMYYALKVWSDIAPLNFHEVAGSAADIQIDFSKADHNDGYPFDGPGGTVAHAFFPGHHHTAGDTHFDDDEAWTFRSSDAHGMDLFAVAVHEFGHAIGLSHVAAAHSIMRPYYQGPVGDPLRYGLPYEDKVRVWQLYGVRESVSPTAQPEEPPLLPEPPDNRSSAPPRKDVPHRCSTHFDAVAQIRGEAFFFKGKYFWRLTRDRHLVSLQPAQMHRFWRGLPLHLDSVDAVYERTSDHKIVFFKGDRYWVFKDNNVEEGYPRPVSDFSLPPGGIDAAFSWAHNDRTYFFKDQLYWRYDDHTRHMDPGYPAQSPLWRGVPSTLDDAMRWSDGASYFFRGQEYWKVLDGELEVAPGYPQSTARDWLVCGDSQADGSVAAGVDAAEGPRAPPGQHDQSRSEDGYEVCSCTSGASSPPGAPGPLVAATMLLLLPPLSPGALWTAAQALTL
Method in brief: as §1

[5] = target: Matrix metalloproteinase-14 (Homo sapiens, UniProt P50281); assay: Inhibition of MMP14 catalytic domain
Method in brief: as §1

[6] = target: Matrix metalloproteinase-9 (Homo sapiens, UniProt P14780); assay: Inhibition of MMP9
Interstitial collagenase = target: T3, Interstitial collagenase (Homo sapiens, UniProt P03956); assay: Inhibition of MMP1
T3 sequence (P03956 whole entry): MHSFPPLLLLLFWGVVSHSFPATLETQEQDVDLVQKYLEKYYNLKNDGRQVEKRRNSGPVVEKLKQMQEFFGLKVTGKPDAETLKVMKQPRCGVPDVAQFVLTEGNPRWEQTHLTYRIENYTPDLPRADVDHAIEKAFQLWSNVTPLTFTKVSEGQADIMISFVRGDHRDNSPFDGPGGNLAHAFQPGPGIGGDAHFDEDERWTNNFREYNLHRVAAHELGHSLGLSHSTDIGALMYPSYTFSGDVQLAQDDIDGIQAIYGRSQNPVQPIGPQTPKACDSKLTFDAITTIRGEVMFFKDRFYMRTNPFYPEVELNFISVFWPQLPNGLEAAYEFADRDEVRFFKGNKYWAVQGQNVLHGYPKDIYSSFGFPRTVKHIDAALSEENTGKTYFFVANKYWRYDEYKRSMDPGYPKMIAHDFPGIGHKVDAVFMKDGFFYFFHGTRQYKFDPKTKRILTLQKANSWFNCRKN

Collagenase 3 = Collagenase 3 (Homo sapiens, UniProt P45452)
[7] = Drug level in Sprague-Dawley rat model of musculoskeletal syndrome side effect at 2000 mg/kg/day, po after 14 days; format: ADME, organism-based; design: route oral; conditions: in vivo
Rattus norvegicus [8] = assay: Toxicity in Sprague-Dawley rat model of musculoskeletal syndrome side effect assessed as induction of joint fibroplasia at 2000 mg/kg/day, po after 14 days; format: organism-based; design: route oral; conditions: in vivo, 336 h
Method in brief: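 Sprague-Dawley rats (6/sex) given vehicle or 2000 mg/kg/day orally for 14 days; a non-selective hydroxamate MMP inhibitor at 2000 mg/kg/day as positive control. Calcaneon tendon and femorotibial, tibiotarsal, humeroradial joints taken bilaterally; femorotibial joints formalin-fixed, decalcified, H&E-stained, examined by light microscopy for fibroplasia.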

Oryctolagus cuniculus [9] = assay: Inhibition of cartilage damage in New Zealand white rabbit osteoarthritis model assessed as reduction of cartilage lesion on femoral condyles at 30 mg/kg, po twice daily after 5 weeks relative to control; format: functional, Condyle; design: scale not given: the % may be the effect or the level left
Method in brief: (§2)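 Oral dosing 30 mg/kg or vehicle twice daily from day 1 post-op for 5 weeks. Joints removed, stained with India ink; two-dimensional lesion areas on tibial plateaus and femoral condyles measured; means ± S.E., compared to vehicle.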

[10] = AUC (0 to 24 hrs) in Sprague-Dawley rat model of musculoskeletal syndrome side effect at 2000 mg/kg/day, po after 14 days; format: ADME, organism-based; design: time < 24 hr, dose 2000 mg/kg/day, route oral; conditions: in vivo
[11] = target: T4, A disintegrin and metalloproteinase with thrombospondin motifs 4 (Homo sapiens, UniProt O75173); assay: Inhibition of human ADAMTS4 assessed as cleavage of aggrecan substrate
T4 sequence (O75173 whole entry): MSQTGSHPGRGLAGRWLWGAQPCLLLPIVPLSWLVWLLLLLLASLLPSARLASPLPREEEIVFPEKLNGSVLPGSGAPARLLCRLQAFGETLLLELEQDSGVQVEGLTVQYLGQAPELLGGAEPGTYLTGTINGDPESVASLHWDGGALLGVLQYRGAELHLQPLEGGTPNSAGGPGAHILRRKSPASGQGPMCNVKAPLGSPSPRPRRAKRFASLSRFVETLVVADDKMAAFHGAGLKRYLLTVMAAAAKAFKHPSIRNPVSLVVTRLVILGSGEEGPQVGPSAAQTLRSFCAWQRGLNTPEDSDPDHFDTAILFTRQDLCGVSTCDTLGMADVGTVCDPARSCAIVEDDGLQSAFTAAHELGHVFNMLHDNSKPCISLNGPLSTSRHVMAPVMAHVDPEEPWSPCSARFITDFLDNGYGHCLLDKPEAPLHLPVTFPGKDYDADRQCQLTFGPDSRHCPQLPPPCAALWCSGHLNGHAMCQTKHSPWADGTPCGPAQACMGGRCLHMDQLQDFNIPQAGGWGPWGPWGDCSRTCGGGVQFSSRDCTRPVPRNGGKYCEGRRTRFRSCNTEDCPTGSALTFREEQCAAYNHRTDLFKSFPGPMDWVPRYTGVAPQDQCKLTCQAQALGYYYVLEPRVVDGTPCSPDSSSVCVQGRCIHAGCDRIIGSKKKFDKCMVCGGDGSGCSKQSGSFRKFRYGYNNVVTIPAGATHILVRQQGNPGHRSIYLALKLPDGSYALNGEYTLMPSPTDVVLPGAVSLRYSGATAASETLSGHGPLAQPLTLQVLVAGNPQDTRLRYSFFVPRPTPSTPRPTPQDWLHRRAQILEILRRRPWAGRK
Method in brief: (§3)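 Isolated human enzyme with native aggrecan as substrate. Cleavage quantified using the BC-3 neoepitope antibody.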

Oryctolagus cuniculus [12] = assay: Inhibition of cartilage damage in New Zealand white rabbit osteoarthritis model assessed as reduction of cartilage lesion on tibial plateau at 30 mg/kg, po twice daily after 5 weeks relative to control; format: functional; design: scale not given: the % may be the effect or the level left
Method in brief: as §2

[13] = Solubility in phosphate buffer at pH 6.5; format: physicochemical
Cartilage tissue = assay: Inhibition of IL1alpha and oncostatin M-stimulated hydroxyproline release from bovine nasal cartilage; format: functional, tissue-based; conditions: Bos taurus
Method in brief: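 Bovine nasal cartilage explants (1 × 3 mm, 9 per group) cultured 2 weeks with interleukin-1 (50 ng/ml) plus oncostatin M (50 ng/ml), with vehicle or up to 10 µM inhibitor. Medium refreshed twice weekly and pooled for hydroxyproline assay; remaining cartilage papain-digested and its hydroxyproline measured. IC50 taken from a plot of inhibition of cartilage degradation; means ± S.E.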

[14] = Solubility in phosphate buffer at pH 7.5; format: physicochemical
Rattus norvegicus [15] = assay: Inhibition of human MMP13-induced type 2 collagen degradation in rat cartilage damage model assessed as type2 collagen neoepitope biomarker level at 0.1 mg/kg, po by enzyme-linked immunosorbent assay; format: functional, organism-based; design: dose 0.1 mg/kg
Method in brief: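 Rats (12 per group) dosed orally with vehicle or various doses; 3 h later knees injected intra-articularly with 12 µg activated full-length human MMP13. Sacrifice 2 h after injection; synovial space lavaged twice with 80 µl saline. Type II collagen neoepitope in lavage quantified by ELISA.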

[16] = AUC (0 to 24 hrs) in New Zealand white rabbit osteoarthritis model at 30 mg/kg, po twice daily after 5 weeks; format: ADME, organism-based, Oryctolagus cuniculus; design: time < 24 hr, dose 30 mg/kg, route oral; conditions: in vivo
[17] = Plasma concentration in New Zealand white rabbit osteoarthritis model at 30 mg/kg, po twice daily after 5 weeks; format: ADME, organism-based, Oryctolagus cuniculus; design: dose 30 mg/kg, route oral
[18] = target: T5, A disintegrin and metalloproteinase with thrombospondin motifs 5 (Homo sapiens, UniProt Q9UNA0); assay: Inhibition of human ADAMTS5 assessed as cleavage of aggrecan substrate
T5 sequence (Q9UNA0 whole entry): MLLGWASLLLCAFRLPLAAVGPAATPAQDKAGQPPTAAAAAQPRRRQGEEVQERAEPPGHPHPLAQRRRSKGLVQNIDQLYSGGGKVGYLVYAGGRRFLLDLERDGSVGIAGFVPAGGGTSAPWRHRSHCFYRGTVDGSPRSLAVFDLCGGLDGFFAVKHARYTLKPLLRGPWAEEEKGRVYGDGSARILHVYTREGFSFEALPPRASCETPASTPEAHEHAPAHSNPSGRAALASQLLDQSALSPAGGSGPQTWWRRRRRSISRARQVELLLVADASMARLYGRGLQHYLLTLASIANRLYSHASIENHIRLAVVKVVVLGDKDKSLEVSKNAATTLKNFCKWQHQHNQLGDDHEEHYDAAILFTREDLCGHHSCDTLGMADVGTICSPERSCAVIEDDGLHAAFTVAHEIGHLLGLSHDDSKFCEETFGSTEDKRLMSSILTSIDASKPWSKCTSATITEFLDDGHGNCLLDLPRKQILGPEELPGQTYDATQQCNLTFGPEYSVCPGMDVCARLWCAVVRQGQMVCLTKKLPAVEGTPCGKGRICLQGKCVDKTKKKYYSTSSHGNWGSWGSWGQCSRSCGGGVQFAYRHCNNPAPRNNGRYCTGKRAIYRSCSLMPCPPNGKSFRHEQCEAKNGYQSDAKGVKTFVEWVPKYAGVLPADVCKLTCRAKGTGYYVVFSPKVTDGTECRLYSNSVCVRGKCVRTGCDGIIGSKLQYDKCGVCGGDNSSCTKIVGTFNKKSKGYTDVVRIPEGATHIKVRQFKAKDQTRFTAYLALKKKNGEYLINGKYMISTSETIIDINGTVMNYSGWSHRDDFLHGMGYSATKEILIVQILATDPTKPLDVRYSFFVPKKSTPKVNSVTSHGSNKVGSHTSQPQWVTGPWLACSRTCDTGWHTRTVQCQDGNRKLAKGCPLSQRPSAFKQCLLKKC
Method in brief: as §3

[19] = Solubility in phosphate buffer at pH 6; format: physicochemical

Sequence of Macrophage metalloelastase (P39900 whole entry, the tested form may be a part): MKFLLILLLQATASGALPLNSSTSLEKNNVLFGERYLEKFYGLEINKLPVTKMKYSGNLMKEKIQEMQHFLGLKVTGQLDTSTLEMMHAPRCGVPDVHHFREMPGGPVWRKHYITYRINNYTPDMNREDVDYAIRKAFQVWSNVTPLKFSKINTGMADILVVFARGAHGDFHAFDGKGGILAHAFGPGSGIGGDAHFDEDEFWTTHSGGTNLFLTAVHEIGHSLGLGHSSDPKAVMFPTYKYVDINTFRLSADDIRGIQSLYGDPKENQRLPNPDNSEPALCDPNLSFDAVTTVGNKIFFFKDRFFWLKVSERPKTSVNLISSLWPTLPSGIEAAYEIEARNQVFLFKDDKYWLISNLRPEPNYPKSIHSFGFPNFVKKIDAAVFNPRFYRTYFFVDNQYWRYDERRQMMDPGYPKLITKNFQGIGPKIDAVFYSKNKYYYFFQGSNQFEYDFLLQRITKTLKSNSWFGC
Sequence of Stromelysin-1 (P08254 whole entry, the tested form may be a part): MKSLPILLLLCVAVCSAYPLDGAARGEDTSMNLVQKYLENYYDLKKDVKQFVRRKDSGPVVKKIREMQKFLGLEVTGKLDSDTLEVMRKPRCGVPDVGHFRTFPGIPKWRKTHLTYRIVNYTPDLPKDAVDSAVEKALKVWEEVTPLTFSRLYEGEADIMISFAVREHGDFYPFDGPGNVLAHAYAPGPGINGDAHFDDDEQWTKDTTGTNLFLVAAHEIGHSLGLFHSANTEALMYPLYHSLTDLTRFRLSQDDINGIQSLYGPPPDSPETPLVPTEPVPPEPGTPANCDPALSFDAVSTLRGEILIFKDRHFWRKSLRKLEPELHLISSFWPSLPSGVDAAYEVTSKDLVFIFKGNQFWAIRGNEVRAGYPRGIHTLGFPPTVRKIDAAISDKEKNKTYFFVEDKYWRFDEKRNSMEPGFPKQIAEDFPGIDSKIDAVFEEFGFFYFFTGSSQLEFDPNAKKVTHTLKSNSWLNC
Sequence of 72 kDa type IV collagenase (P08253 whole entry, the tested form may be a part): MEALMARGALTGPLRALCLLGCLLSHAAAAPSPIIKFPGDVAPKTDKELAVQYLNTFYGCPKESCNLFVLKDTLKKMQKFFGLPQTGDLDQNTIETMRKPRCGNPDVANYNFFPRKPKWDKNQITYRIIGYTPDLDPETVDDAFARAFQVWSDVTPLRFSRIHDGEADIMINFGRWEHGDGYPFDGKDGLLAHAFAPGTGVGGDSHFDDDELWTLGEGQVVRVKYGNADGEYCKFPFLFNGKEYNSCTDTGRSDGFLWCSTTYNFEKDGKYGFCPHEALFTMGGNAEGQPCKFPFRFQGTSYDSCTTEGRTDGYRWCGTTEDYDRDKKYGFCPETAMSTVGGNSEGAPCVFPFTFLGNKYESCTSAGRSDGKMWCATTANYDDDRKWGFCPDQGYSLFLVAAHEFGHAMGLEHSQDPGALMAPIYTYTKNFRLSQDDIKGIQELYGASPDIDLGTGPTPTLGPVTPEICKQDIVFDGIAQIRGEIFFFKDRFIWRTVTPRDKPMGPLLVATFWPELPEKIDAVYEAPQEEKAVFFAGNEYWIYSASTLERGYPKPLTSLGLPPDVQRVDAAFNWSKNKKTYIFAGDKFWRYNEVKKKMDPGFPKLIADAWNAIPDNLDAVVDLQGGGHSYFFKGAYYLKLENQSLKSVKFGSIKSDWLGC
Sequence of Neutrophil collagenase (P22894 whole entry, the tested form may be a part): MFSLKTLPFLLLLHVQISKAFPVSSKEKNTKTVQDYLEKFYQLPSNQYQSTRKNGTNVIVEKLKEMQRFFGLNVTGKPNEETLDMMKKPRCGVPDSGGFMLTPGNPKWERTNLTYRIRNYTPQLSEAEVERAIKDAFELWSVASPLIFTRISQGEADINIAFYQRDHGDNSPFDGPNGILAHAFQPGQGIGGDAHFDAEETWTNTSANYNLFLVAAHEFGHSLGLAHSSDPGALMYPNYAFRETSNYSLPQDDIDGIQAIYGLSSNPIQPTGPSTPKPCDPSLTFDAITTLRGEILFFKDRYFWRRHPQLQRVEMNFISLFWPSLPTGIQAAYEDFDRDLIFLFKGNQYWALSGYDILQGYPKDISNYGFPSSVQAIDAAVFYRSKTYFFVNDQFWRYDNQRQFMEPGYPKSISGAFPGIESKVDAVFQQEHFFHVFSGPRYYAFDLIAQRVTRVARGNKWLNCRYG
Sequence of Matrix metalloproteinase-9 (P14780 whole entry): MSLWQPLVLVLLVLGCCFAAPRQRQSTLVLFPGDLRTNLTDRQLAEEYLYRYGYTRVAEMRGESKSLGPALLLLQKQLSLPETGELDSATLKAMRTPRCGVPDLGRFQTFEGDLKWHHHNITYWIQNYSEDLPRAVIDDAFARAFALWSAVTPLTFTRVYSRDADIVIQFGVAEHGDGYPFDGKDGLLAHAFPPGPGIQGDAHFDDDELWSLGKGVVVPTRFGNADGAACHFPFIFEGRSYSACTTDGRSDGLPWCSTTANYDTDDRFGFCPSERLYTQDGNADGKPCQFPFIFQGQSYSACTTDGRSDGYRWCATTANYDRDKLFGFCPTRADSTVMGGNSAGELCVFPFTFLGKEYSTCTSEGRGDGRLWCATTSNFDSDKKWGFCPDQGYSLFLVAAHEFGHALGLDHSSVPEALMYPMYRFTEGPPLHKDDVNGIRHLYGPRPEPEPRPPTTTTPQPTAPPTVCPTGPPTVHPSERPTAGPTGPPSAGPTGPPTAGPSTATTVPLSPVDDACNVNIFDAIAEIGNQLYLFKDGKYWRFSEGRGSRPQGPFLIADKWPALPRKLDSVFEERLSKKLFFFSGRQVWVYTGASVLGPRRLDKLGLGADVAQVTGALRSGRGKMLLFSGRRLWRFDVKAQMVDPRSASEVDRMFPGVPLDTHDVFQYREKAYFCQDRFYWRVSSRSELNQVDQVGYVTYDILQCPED

| Compound | IC50 (Matrilysin) [µM] | IC50 [2] [µM] | IC50 (Neutrophil collagenase) [µM] | IC50 [3] [µM] | IC50 (Stromelysin-1) [µM] | IC50 [4] [µM] | IC50 [5] [µM] | IC50 [6] [µM] | IC50 (Interstitial collagenase) [µM] | AUC at 336 h [7] [µg·h/mL] | Activity (Rattus norvegicus [8]) | other results |
| --- | --- | --- | --- | --- | --- | --- | --- | --- | --- | --- | --- | --- |
| Collagenase 3 (Homo sapiens) (from UniProt P45452) |  |  |  |  |  |  |  |  |  |  |  | Km [1]: 48 µM |
| O=C(OCc1ccccc1)c1cn2c(=O)n(Cc3ccccc3)c(=O)cc2s1 | > 100 | > 100 | > 100 | > 100 | > 100 | > 100 | > 100 | > 100 | > 100 |  |  |  |
| CNC(=O)[C@H](Cc1c[nH]c2ccccc12)NC(=O)[C@@H](CC(=O)NO)CC(C)C [ILOMASTAT] | 0.033 | 0.0051 |  |  | 0.007 | 0.0034 | 0.0047 |  |  |  |  | IC50 (Collagenase 3): 0.0052 µM |
| CC(C)[C@@H](NS(=O)(=O)c1ccc(-c2ccc(Br)cc2)cc1)C(=O)NO |  |  |  |  |  |  |  |  |  | 94 | Toxic |  |
| Cn1c(=O)n(Cc2ccc(C(=O)O)cc2)c(=O)c2cc(C#CCc3ccccc3)ccc21 | > 30 | > 100 | > 100 | > 30 | > 30 | > 30 | > 30 | > 100 | > 30 | 30 | Non-toxic | Activity (Oryctolagus cuniculus [9]): 51%; AUC at 24 h [10]: 1010 µg·h/mL; IC50 [11]: > 25 µM; Activity (Oryctolagus cuniculus [12]): 68%; solubility [13]: < 3 µM; IC50 (Cartilage tissue): 1.3 µM; solubility [14]: < 3 µM; Activity (Rattus norvegicus [15]): Active; AUC at 24 h [16]: 6 µg·h/mL; AUC at 840 h [17]: 200 µg·h/mL; IC50 [18]: > 25 µM; solubility [19]: 20 µM (≈ 8.49 µg/mL) |
